In ChEMBL document CHEMBL1139532, “Synthesis and monoamine transporter binding properties of 3alpha-(substituted phenyl)nortropane-2beta-carboxylic acid methyl esters. Norepinephrine transporter selective compounds” (J Med Chem, 2005):

Columns and labels:
[1] = molecular target: Sodium-dependent dopamine transporter (Rattus norvegicus, UniProt P23977); assay: Inhibition of [3H]WIN-35428 binding to rat striatal dopamine transporter
[2] = molecular target: T1, Sodium-dependent serotonin transporter (Rattus norvegicus, UniProt P31652); assay: Inhibition of [3H]paroxetine binding to rat cortex serotonin transporter
T1 sequence (P31652 whole entry): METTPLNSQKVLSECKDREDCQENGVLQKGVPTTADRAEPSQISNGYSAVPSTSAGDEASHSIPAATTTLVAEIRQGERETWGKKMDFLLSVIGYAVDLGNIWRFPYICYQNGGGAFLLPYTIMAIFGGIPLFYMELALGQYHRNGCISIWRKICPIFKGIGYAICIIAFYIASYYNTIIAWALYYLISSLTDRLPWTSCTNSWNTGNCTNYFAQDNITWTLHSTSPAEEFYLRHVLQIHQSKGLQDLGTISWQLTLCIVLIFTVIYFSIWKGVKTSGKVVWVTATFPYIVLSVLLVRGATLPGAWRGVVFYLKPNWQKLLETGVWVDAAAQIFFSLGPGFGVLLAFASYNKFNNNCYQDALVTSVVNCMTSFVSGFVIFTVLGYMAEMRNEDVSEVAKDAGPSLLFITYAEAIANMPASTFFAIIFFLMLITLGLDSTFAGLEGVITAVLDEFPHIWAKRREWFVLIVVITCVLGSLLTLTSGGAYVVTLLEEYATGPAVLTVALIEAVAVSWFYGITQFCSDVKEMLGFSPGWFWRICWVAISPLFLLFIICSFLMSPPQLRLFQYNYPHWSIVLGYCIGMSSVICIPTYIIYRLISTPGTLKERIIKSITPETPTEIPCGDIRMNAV
Method in brief: (§1)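 Male Sprague-Dawley rat (200-250 g) brain tissue, 1.5 mg original wet weight, in 50 mM Tris, 120 mM NaCl, 5 mM KCl, pH 7.4, with 0.2 nM [3H]paroxetine and 10 test concentrations, 90 min at room temperature. 1 µM citalopram defines nonspecific binding. GF/B filtration.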

[3] = molecular target: T2, Norepinephrine transporter (Rattus norvegicus, UniProt Q9WTR4); assay: Inhibition of [3H]nisoxetine binding to rat cerebral cortex norepinephrine transporter; type: tissue-based
T2 sequence (Q9WTR4 whole entry): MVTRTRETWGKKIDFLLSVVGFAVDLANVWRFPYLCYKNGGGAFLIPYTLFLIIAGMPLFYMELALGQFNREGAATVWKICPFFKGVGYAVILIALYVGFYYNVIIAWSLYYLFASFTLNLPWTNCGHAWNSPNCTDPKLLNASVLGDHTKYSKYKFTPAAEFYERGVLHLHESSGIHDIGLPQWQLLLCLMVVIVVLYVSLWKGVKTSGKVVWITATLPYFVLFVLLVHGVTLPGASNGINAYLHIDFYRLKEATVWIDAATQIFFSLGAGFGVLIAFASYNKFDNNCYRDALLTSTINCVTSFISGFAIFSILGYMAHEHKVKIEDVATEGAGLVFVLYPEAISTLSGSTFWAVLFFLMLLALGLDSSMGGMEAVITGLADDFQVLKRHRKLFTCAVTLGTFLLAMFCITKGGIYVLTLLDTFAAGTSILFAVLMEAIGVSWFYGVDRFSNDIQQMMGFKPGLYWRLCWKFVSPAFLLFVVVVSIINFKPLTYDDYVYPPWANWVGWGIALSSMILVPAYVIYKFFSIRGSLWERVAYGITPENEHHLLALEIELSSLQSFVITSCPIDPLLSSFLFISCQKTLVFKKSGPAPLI
Method in brief: (§2)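 Male Sprague-Dawley rat (200-250 g) cerebral cortex, 8 mg per tube, in 50 mM Tris, 120 mM NaCl, 5 mM KCl, pH 7.4 at 4 °C, with [3H]nisoxetine and 10 test concentrations. 1 µM desipramine defines nonspecific binding. GF/B filtration, ice-cold washes.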

[4] = molecular target: T2, Norepinephrine transporter; assay: Displacement of [3H]nisoxetine from norepinephrine transporter (NET) of rat cerebral cortex; type: tissue-based; method in brief: as §2
[5] = molecular target: T1, Sodium-dependent serotonin transporter; assay: Displacement of [3H]paroxetine from serotonin transporter (5-HT) of rat cerebral cortex; type: tissue-based; method in brief: as §1

Sodium-dependent dopamine transporter, sequence (P23977 whole entry): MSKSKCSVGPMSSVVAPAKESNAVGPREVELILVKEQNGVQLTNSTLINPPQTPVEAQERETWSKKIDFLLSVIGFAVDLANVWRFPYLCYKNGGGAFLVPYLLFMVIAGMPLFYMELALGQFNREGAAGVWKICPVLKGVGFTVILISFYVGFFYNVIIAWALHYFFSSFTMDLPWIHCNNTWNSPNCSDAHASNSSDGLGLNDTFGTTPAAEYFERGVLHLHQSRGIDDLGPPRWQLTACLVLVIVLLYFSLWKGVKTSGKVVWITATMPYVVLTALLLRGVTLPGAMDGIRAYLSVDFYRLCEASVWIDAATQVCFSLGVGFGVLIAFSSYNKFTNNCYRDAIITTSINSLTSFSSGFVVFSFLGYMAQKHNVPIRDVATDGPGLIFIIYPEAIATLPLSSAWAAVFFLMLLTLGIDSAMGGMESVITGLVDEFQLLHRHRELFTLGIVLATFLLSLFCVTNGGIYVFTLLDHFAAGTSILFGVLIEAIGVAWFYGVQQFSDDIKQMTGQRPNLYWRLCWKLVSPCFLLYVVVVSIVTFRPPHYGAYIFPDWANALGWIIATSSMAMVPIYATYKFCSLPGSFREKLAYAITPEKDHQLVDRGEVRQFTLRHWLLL

| Compound | IC50 [1] [µM] | IC50 [2] [µM] | IC50 [3] [µM] | Ki [4] [µM] | Ki [5] [µM] |
| --- | --- | --- | --- | --- | --- |
| COC(=O)C1C2CCC(CC1c1ccc(F)c(F)c1)N2 (centres undefined) | 0.00561 | 0.226 | 0.0063 | 0.0026 | 0.0553 |
| COC(=O)C1C(c2ccc(F)c(C)c2)CC2CCC1N2C (centres undefined) | 0.0137 | 1.16 | 0.148 | 0.074 | 0.258 |
| COC(=O)C1C2CCC(CC1c1cc(F)cc(F)c1)N2 (centres undefined) | 0.00235 | 0.0558 | 0.0041 | 0.00205 | 0.0137 |
| COC(=O)C1C(c2ccc(C)c(F)c2)CC2CCC1N2C (centres undefined) | 0.00738 | 1.15 |  | 0.0224 | 0.282 |
| COC(=O)C1C2CCC(CC1c1cccc(F)c1)N2 (centres undefined) | 0.00236 | 0.11 | 0.0097 | 0.004 | 0.0268 |
| COC(=O)C1C2CCC(CC1c1ccc(C)c(F)c1)N2 (centres undefined) | 0.009 | 0.0974 | 0.00086 | 0.00043 | 0.0238 |
| COC(=O)C1C2CCC(CC1c1ccc(F)c(C)c1)N2 (centres undefined) | 0.00938 | 0.0698 | 0.00423 | 0.00212 | 0.0171 |
